The results in this text go back to ChEMBL document CHEMBL1773037, “Evaluation of superior BACE1 cleavage sequences containing unnatural amino acids” (Bioorg Med Chem, 2011).

Substrate in the data set: CC[C@H](C)[C@H](N)C(=O)N[C@@H](CCCCN)C(=O)N[C@H](C(=O)N[C@@H](CCC(=O)O)C(=O)N[C@@H](CCC(=O)O)C(=O)N[C@H](C(=O)N[C@@H](CO)C(=O)N[C@@H](CCC(=O)O)C(=O)N[C@H](C(=O)N[C@@H](CC(N)=O)C(=O)N[C@@H](CC(C)C)C(=O)N[C@@H](CC(=O)O)C(=O)N[C@@H](C)C(=O)N[C@@H](CCC(=O)O)C(=O)N[C@@H](Cc1ccccc1)C(=O)N[C@@H](CCCNC(=N)N)C(=O)N[C@@H](Cc1cnc[nH]1)C(=O)N[C@@H](CC(=O)O)C(=O)N[C@@H](CO)C(=O)NCC(N)=O)C(C)C)[C@@H](C)CC)[C@@H](C)O
Description: Activity of recombinant BACE assessed as substrate cleavage at 105 uM after 15 mins by HPLC analysis. The procedure, abridged:
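Kinetic run: rBACE1 (33 nM) added to eicosapeptide amide at final concentrations 0–105, 37 °C, 15 min. Aliquots analysed by HPLC, and initial rates taken from the decrease in substrate peak area. Km obtained from a plot of [S]/v versus [S]. Measurements done three times and averaged.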

B1: Beta-secretase 1 (Homo sapiens), P56817 (protein)
chain: MAQALPWLLLWMGAGVLPAHGTQHGIRLPLRSGLGGAPLGLRLPRETDEEPEEPGRRGSFVEMVDNLRGKSGQGYYVEMTVGSPPQTLNILVDTGSSNFAVGAAPHPFLHRYYQRQLSSTYRDLRKGVYVPYTQGKWEGELGTDLVSIPHGPNVTVRANIAAITESDKFFINGSNWEGILGLAYAEIARPDDSLEPFFDSLVKQTHVPNLFSLQLCGAGFPLNQSEVLASVGGSMIIGGIDHSLYTGSLWYTPIRREWYYEVIIVRVEINGQDLKMDCKEYNYDKSIVDSGTTNLRLPKKVFEAAVKSIKAASSTEKFPDGFWLGEQLVCWQAGTTPWNIFPVISLYLMGEVTNQSFRITILPQQYLRPVEDVATSQDDCYKFAISQSSTGTVMGAVIMEGFYVVFDRARKRIGFAVSACHVHDEFRTAAVEGPFVTLDMEDCGYNIPQTDESTLMTIAYVMAAICALFMLPLCLMVCQWRCLRCLRQQHDDFADDISLLK
For the protein B1, the Km worked out at 5.5 µM and the kcat worked out at 1720 s⁻¹.

In general, Km refers to the substrate concentration at which the rate is half of its maximum. Usually kcat stands for the maximal rate divided by the concentration of active sites.
